How the values were obtained:
[1] = MTT cytotoxicity assay in murine macrophage cells; type: cell-based; details: mouse, RAW 264.7 murine macrophage cells
phosphorylation of IκBα = assay: Western blot analysis of phosphorylation of IκBα in RAW264.7 cells; type: cell-based, mouse; details: increasing concentrations, in the presence of LPS, 4 hr
Summary of the method: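 Cells were grown to near confluency and dosed with LPS plus compound at 37 °C. Lysates were made in SDS/2-mercaptoethanol loading buffer, sonicated 15 s and heated at 99.9 °C for 5 min. Proteins were run on 4–15% polyacrylamide SDS gels and transferred to membrane, which was blocked with 5% milk for 1 h. Probes were anti-phospho-IκB and anti-IκB (1:1000) with HRP secondary (1:3000, 1 h, room temperature), detected by chemiluminescence on X-ray film; β-actin served as control.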

NF-κB = assay: LPS-induced NF-κB luciferase reporter assay in RAW264.7 cells; type: cell-based; details: Mus musculus, RAW264.7, read-out: inhibition of NF-κB
Summary of the method: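 RAW264.7 cells stably transfected with an NF-κB luciferase reporter were seeded at 5 × 10^4 cells per well in 96-well plates. After 24 h recovery, cells were exposed to test compound plus LPS (100 ng/mL) for 18 h. Lysates were mixed with luciferase assay reagent and luminescence was read. IC50 is given as mean ± SE, n = 3.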

[2] = system: nitric oxide (NO) production; assay: Griess assay of LPS stimulated nitric oxide production in RAW264.7 cells; type: cell-based, murine; details: concentrations up to 10 μM
Summary of the method: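 RAW264.7 cells were plated in RPMI1640 and held 24 h at 37 °C. Medium was replaced, then compound and E. coli 055:B5 LPS were added. Culture supernatant was reacted with Griess reagent (0.5% sulfanilamide, 0.05% N-1-naphthylethylenediamine dihydrochloride, 2.5% H3PO4) for 30 min at room temperature in the dark. Absorbance was read at 530 nm and converted to nitrite using a sodium nitrite standard curve.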

iNOS = assay: qPCR of LPS-induced iNOS expression in RAW264.7 cells; type: cell-based, mouse; details: concentrations up to 10 μM; data not shown
Summary of the method: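 RAW264.7 cells were co-treated with LPS (100 ng/mL) and compound at 0.01–10 μM. Total RNA (0.5 μg) was DNase I-treated and reverse transcribed, and cDNAs were pooled per condition. SYBR Green real-time PCR array was normalised to GAPDH. Data come from three independent experiments and were compared by one-way ANOVA (p<0.05).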

RAW 264.7 cells = assay: MTT cytotoxicity assay in murine macrophage cells; type: cell-based
HCT-116 cells = assay: Human colon tumor HCT-116 cytotoxicity assay; type: cell-based; details: HCT-116, read-out: IC50 HCT-116

Compound | IC50 at 18 h [1] [µM] | IκBα phosphorylation (phosphorylation of IκBα) | IC50 (NF-κB) [µM] | inhibition of LPS stimulated NO production [2] | effect on iNOS expression (iNOS) | cytotoxicity to RAW 264.7 macrophage immune cells (in words) (RAW 264.7 cells) | IC50 (HCT-116 cells) [µM]
CO[C@@H](C(=O)N[C@H]1CCCCNC1=O)[C@H](O)[C@@H](O)[C@H](O)/C=C/C(C)C [compound 8, bengamide E] | > 50 | clear decrease in the levels of observed IκBα phosphorylation |  |  |  |  | 
CCCCCCCCCCCCCC(=O)O[C@H]1CC[C@H](NC(=O)[C@H](OC)[C@H](O)[C@@H](O)[C@H](O)/C=C/C(C)C)C(=O)N(C)C1 [compound 7, bengamide B] | > 50 | clear decrease in the levels of observed IκBα phosphorylation | 0.09 | Neither 6 nor 7 showed NO inhibition activity | Neither 6 nor 7 showed NO inhibition activity or an effect on iNOS expression | without cytotoxicity | 
CO[C@@H](C(=O)N[C@H]1CC[C@@H](OC(=O)C2CCCCC2)CN(C)C1=O)[C@H](O)[C@@H](O)[C@H](O)/C=C/C(C)(C)C [compound 12, LAF 389, reference compound] | > 50 |  |  |  |  |  | 
CCC(C)/C=C/[C@@H](O)[C@H](O)[C@@H](O)[C@@H](OC)C(=O)N[C@H]1CCCCN(C)C1=O (stereo partly shown) [compound 14, bengamide F’] | > 50 |  |  |  |  |  | 5.1
CCCCCCCCCCCCCC(=O)O[C@H]1CC[C@H](NC(=O)[C@H](OC)[C@H](O)[C@@H](O)[C@H](O)/C=C/C(C)C)C(=O)NC1 [compound 6, bengamide A] | > 50 | clear decrease in the levels of observed IκBα phosphorylation | 0.08 | Neither 6 nor 7 showed NO inhibition activity | Neither 6 nor 7 showed NO inhibition activity or an effect on iNOS expression | without cytotoxicity | 
CC1=C(O)C(=O)C=C2C1=CC=C1[C@@]2(C)CC[C@@]2(C)[C@@H]3C[C@](C)(C(=O)O)CC[C@]3(C)CC[C@]12C [compound 5, celastrol, reference compound] | > 50 |  |  |  |  |  | 
CCC(C)/C=C/[C@@H](O)[C@H](O)[C@@H](O)[C@@H](OC)C(=O)N[C@H]1CCCCNC1=O (stereo partly shown) [compound 13, bengamide E’] | > 50 |  |  |  |  |  | 

Source: publication PMC3417756 (Bioorganic & medicinal chemistry, 2012)
